Assay results published in ChEMBL document CHEMBL1124288, “Synthesis and analgesic properties of N-substituted trans-4a-aryldecahydroisoquinolines” (J Med Chem, 1988).

Key:
[1] = test system: Mus musculus; test: Dose (sc) required for 50% reduction in frequency of writhing in mouse writhing analgesia test; assay type: functional
[2] = target: Mu-type opioid receptor (Rattus norvegicus, UniProt P33535); test: Binding affinity to Opioid receptor mu 1 in rat brain using [3H]-NAL as radioligand; assay type: tissue-based
Sequence of Mu-type opioid receptor (P33535 whole entry): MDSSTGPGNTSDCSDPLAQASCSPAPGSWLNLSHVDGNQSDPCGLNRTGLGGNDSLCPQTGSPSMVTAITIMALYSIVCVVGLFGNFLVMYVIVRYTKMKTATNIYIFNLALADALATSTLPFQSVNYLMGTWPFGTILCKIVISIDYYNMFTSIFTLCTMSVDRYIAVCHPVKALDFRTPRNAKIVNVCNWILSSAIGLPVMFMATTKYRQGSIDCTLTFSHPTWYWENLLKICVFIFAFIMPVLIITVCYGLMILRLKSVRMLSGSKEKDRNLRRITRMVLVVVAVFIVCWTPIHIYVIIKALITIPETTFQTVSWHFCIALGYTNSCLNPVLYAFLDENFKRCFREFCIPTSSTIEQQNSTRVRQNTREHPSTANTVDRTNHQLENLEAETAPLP
Summary of the method: (§1)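 μ sites labelled with [3H]naloxone in rat brain homogenates. The assay details are given in an earlier report.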

[3] = target: Kappa-type opioid receptor (Cavia porcellus, UniProt P41144); test: Binding affinity to Opioid receptor kappa 1 in guinea pig cortex using [3H]EKC as radioligand
Sequence of Kappa-type opioid receptor (P41144 whole entry): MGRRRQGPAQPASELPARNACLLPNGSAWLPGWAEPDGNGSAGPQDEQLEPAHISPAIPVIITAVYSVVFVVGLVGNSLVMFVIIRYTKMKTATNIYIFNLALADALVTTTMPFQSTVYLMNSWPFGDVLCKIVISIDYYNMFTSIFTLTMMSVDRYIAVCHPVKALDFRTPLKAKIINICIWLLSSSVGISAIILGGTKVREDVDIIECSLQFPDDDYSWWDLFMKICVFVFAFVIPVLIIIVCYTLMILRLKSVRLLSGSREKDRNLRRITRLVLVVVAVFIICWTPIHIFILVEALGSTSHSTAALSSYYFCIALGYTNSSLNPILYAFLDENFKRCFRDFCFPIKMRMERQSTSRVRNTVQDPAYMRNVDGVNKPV

[4] = test system: Rattus norvegicus; test: Dose (sc) required for a 2-s increase in reaction time in rat tail heat analgesia test; assay type: functional
[5] = target: Mu-type opioid receptor (Rattus norvegicus) (UniProt P33535); test: Binding affinity to Opioid receptor mu 1 in rat brain using [3H]NAL as radioligand; assay type: tissue-based; summary of the method: as §1
Sequence of Mu-type opioid receptor (Rattus norvegicus) (P33535 whole entry): as the sequence (P33535 whole entry) above

[6] = target: Mu-type opioid receptor (Rattus norvegicus) (UniProt P33535); test: Percent displacement of [3H]NAL from Opioid receptor mu 1 at 1000 nM conc. of compound
[7] = target: Kappa-type opioid receptor (Cavia porcellus) (UniProt P41144); test: Percent displacement of [3H]EKC from Opioid receptor kappa 1 at 1000 nM conc. of compound
Sequence of Kappa-type opioid receptor (Cavia porcellus) (P41144 whole entry): as the sequence (P41144 whole entry) above

[8] = target: Kappa-type opioid receptor (Cavia porcellus) (UniProt P41144); test: Percent displacement of [3H]EKC from Opioid receptor kappa 1 at 100 nM conc. of compound
[9] = target: Mu-type opioid receptor (Rattus norvegicus) (UniProt P33535); test: Percent displacement of [3H]-NAL from Opioid receptor mu 1 in rat brain at 1000 nM conc. of compound; assay type: tissue-based
[10] = target: Kappa-type opioid receptor (Cavia porcellus) (UniProt P41144); test: Percent displacement of [3H]EKC from Opioid receptor kappa 1 in guinea pig cortex at 100 nM conc. of compound
[11] = target: Kappa-type opioid receptor (Cavia porcellus) (UniProt P41144); test: Percent displacement of [3H]EKC from Opioid receptor kappa 1 in guinea pig cortex at 1000 nM conc. of compound
[12] = target: Mu-type opioid receptor (Rattus norvegicus) (UniProt P33535); test: Binding affinity to mu opioid receptor in rat brain using [3H]NAL as radioligand; assay type: tissue-based; summary of the method: as §1
[13] = Mus musculus, sc, read-out: ED50

## CCN1CCC2(c3cccc(O)c3)CCCC[C@H]2C1 (some centres not stated)
[1]; [13]
  ED50: 18.2 mg/kg
[2]
  Ki: 29 nM
[3]
  Ki: 529 nM
[4]
  ED2sec: >100 mg/kg

## COc1cccc(C23CCCC[C@H]2CN(C)CC3)c1 (some centres not stated)
[1]; [13]
  ED50: 1.2 mg/kg
[4]
  ED2sec: 3.3 mg/kg

## Oc1cccc(C23CCCC[C@H]2CN(CC2CCC2)CC3)c1 (some centres not stated)
[1]; [13]
  ED50: 0.6 mg/kg

## CCCN1CCC2(c3cccc(O)c3)CCCC[C@H]2C1 (some centres not stated)
[1]; [13]
  ED50: 1.5 mg/kg
[4]
  ED2sec: 1.3 mg/kg

## CC(C)=CCN1CCC2(c3cccc(O)c3)CCCC[C@H]2C1 (some centres not stated)
[1]; [13]
  ED50: 1 mg/kg
[4]
  ED2sec: 1.5 mg/kg

## C=CCN1CCC2(c3cccc(O)c3)CCCC[C@H]2C1 (some centres not stated)
[1]; [13]
  ED50: 1 mg/kg
[4]
  ED2sec: 1.4 mg/kg

## CN1CCC2(c3ccccc3)CCCC[C@H]2C1 (some centres not stated)
[1]; [13]
  ED50: 3.5 mg/kg
[4]
  ED2sec: 8.8 mg/kg

## Oc1cccc(C23CCCC[C@H]2CN(CCc2ccccc2)CC3)c1 (some centres not stated)
[1]; [13]
  ED50: 0.3 mg/kg
[4]
  ED2sec: 0.08 mg/kg

## Oc1cccc(C23CCCC[C@H]2CN(CC2CC2)CC3)c1 (single isomer, unassigned; (+)) [listing 1 of 2 here]
[1]
  ED50: >50 mg/kg
[4]
  ED2sec: >50 mg/kg

## CN1CCC2(c3cccc(O)c3)CCCC[C@H]2C1 (single isomer, unassigned; (+))
[1]
  ED50: 0.4 mg/kg
[2]
  Ki: 0.96 nM
[3]
  Ki: 61 nM
[4]
  ED2sec: 0.3 mg/kg

## C=CCN1CCC2(c3cccc(O)c3)CCCC[C@H]2C1 (single isomer, unassigned; (+))
[5]
  Displacement: 15%
[6]
  Displacement: 42%
[7]
  Displacement: 16%
[8]
  Displacement: 2%

## CCCN1CCC2(c3cccc(O)c3)CCCC[C@H]2C1 (single isomer, unassigned; (+))
[5]
  Displacement: 43%
[9]
  Displacement: 83%
[10]
  Displacement: 4%

## CCN1CCC2(c3cccc(O)c3)CCCC[C@H]2C1 (single isomer, unassigned; (+))
[9]
  Displacement: 70%
[11]
  Displacement: 15%
[10]
  Displacement: 0%
[12]
  Displacement: 34%

## Oc1cccc(C23CCCC[C@H]2CN(CC2CC2)CC3)c1 (single isomer, unassigned; (+)) [listing 2 of 2 here]
[5]
  Displacement: 4%
[9]
  Displacement: 35%
[11]
  Displacement: 32%
[10]
  Displacement: 5%

## Oc1cccc(C23CCCC[C@H]2CN(CCc2ccccc2)CC3)c1 (single isomer, unassigned; (+))
[5]
  Displacement: 19%
[9]
  Displacement: 74%
[11]
  Displacement: 53%
[10]
  Displacement: 8%

## Oc1cccc(C23CCCC[C@H]2CN(CC2CC2)CC3)c1 (single isomer, unassigned; (-))
[1]
  ED50: 2.2 mg/kg
[2]
  Ki: 4.2 nM
[3]
  Ki: 2.5 nM
[4]
  ED2sec: 3 mg/kg

## CCCN1CCC2(c3cccc(O)c3)CCCC[C@H]2C1 (single isomer, unassigned; (-)) [listing 1 of 2 here]
[2]
  Ki: 473 nM

## CN1CCC2(c3cccc(O)c3)CCCC[C@H]2C1 (single isomer, unassigned; (-))
[1]
  ED50: 2.1 mg/kg
[2]
  Ki: 8.9 nM
[3]
  Ki: 433 nM
[4]
  ED2sec: 1.6 mg/kg

## Oc1cccc(C23CCCC[C@H]2CN(CCc2ccccc2)CC3)c1 (single isomer, unassigned; (-))
[2]
  Ki: 0.23 nM
[3]
  Ki: 89 nM

## CCCN1CCC2(c3cccc(O)c3)CCCC[C@H]2C1 (single isomer, unassigned; (-)) [listing 2 of 2 here]
[11]
  Displacement: 46%
[10]
  Displacement: 12%

## CN1CCC2(c3cccc(O)c3)CCCC[C@H]2C1 (stereo in doubt; 13)
[1]
  ED50: 0.5 mg/kg
[4]
  ED2sec: 0.4 mg/kg

## Oc1cccc(C23CCCC[C@H]2CN(CC2CC2)CC3)c1 (stereo in doubt; 29)
[1]
  ED50: 3.3 mg/kg
[4]
  ED2sec: 5.6 mg/kg

## CC(C)=CCN1CC[C@]2(C)c3cc(O)ccc3C[C@H]1[C@H]2C [(+)-PENTAZOCINE]
[1]; [13]
  ED50: 2 mg/kg
[2]
  Ki: 6.9 nM
[3]
  Ki: 75 nM
[4]
  ED2sec: 2.6 mg/kg

## C[C@H]1[C@H]2Cc3ccc(O)cc3[C@]1(C)CCN2CC1CC1 [CYCLAZOCINE]
[1]; [13]
  ED50: 0.07 mg/kg
[2]
  Ki: 1.2 nM
[3]
  Ki: 1.3 nM

## CN1CC[C@]23c4c5ccc(O)c4O[C@H]2[C@@H](O)C=C[C@H]3[C@H]1C5 [MORPHINE]
[1]; [13]
  ED50: 0.9 mg/kg
[4]
  ED2sec: 0.7 mg/kg

## C=CCN1CC[C@]23c4c5ccc(O)c4O[C@H]2[C@@H](O)C=C[C@H]3[C@H]1C5 [NALORPHINE]
[1]; [13]
  ED50: 0.7 mg/kg
[2]
  Ki: 6.5 nM
[3]
  Ki: 15 nM
[4]
  ED2sec: >100 mg/kg
